# Measured values published in ChEMBL document CHEMBL3297699, “Synthesis of novel fluoro analogues of MKC442 as microbicides” (J Med Chem, 2014).
# What was measured:
# [1] = test system: Human immunodeficiency virus 1; experiment: Antiviral activity against wild type HIV1 3B infected in human MT4 cells assessed as inhibition of virus-induced cytopathogenicity after 4 days by MTT assay; type: functional, organism-based; details: Human immunodeficiency virus 1, 3B, MT4, 96 h
# How it was run: (§1)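 MT-4 cells grown at 37 °C, 5% CO2 in RPMI-1640 with 10% FCS, penicillin and streptomycin. Compounds taken up in DMSO at […] (stock), then diluted in medium. 1 × 10^4 cells per well with serial compound dilutions, then HIV-1 inoculum sized to give complete cytopathogenicity by day 4. Viability read by MTT. […] Mean of three independent determinations.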
# [2] = test system: Human immunodeficiency virus 1; experiment: Antiviral activity against efavirenz-resistant HIV1 harboring RT 100I, 103R, 179D, 225H mutant infected in human MT4 cells assessed as inhibition of virus-induced cytopathogenicity after 4 days by MTT assay; type: functional, organism-based; details: Human immunodeficiency virus 1, MT4; how it was run: as §1
# [3] = test system: Human immunodeficiency virus 1; experiment: Antiviral activity against […] HIV1 harboring Y181C mutant infected in human MT4 cells assessed as inhibition of virus-induced cytopathogenicity after 4 days by MTT assay; type: functional, organism-based; details: Human immunodeficiency virus 1, MT4, 96 h; how it was run: as §1
# [4] = test system: Human immunodeficiency virus 1; experiment: Antiviral activity against […] HIV1 harboring 103N, 181C mutant infected in human MT4 cells assessed as inhibition of virus-induced cytopathogenicity after 4 days by MTT assay; type: functional, organism-based; details: Human immunodeficiency virus 1, MT4, 96 h; how it was run: as §1
# [5] = test system: Human immunodeficiency virus 1; experiment: Antiviral activity against zidovudine-resistant HIV1 harboring RT 67N, 70R, 215F, 219Q mutant infected in human MT4 cells assessed as inhibition of virus-induced cytopathogenicity after 4 days by MTT assay; type: functional, organism-based; details: Human immunodeficiency virus 1, MT4, 96 h; how it was run: as §1
# [6] = test system: Human immunodeficiency virus 1; experiment: Antiviral activity against MDR-resistant HIV1 harboring 41L, 74V, 106A, 215Y mutant infected in human MT4 cells assessed as inhibition of virus-induced cytopathogenicity after 4 days by MTT assay; type: functional, organism-based; details: Human immunodeficiency virus 1, MT4, 96 h; how it was run: as §1
# [7] = test system: Human immunodeficiency virus 1; experiment: Antiviral activity against 6-[(3,5-Dimethylphenyl)fluoromethyl]-5-ethyl-1-{[[4-(3-hydroxyprop-1-ynyl)benzyl]oxy]methyl}pyrimidine-2,4(1H,3H)-dione-resistant HIV1 harboring RT 106I, 181C mutant infected in human MT4 cells assessed as inhibition of virus-induced cytopathogenicity after 4 days by MTT assay; type: functional, organism-based; details: Human immunodeficiency virus 1, MT4; how it was run: as §1
# [8] = test system: Human immunodeficiency virus 1; experiment: Antiviral activity against MC1220-resistant HIV1 harboring RT 100I, 179D, 181C mutant infected in human MT4 cells assessed as inhibition of virus-induced cytopathogenicity after 4 days by MTT assay; type: functional, organism-based; details: Human immunodeficiency virus 1, MT4, 96 h; how it was run: as §1
# [9] = test system: Human immunodeficiency virus 1; experiment: Antiviral activity against TMC120-resistant HIV1 harboring RT 100I, 138G mutant infected in human MT4 cells assessed as inhibition of virus-induced cytopathogenicity after 4 days by MTT assay; type: functional, organism-based; details: Human immunodeficiency virus 1, MT4, 96 h; how it was run: as §1
# [10] = test system: Human immunodeficiency virus 1; experiment: Antiviral activity against TMC125-resistant HIV1 harboring RT 109M, 138K, 190E mutant infected in human MT4 cells assessed as inhibition of virus-induced cytopathogenicity after 4 days by MTT assay; type: functional, organism-based; details: Human immunodeficiency virus 1, MT4, 96 h; how it was run: as §1
# [11] = Cytotoxicity against human MT4 cells after 96 hrs by MTT assay; type: cell-based
# How it was run: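 Serial compound dilutions (from DMSO stocks at […]) are added, then cells are held 96 h at 37 °C in humidified 5% CO2. Viability is read by MTT. The value is the concentration reducing proliferation by 50%, as the mean of three independent determinations, run in parallel with the antiviral assays.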
# [12] = test system: Human immunodeficiency virus 1; experiment: Antiviral activity against saquinavir-resistant HIV1 infected in human MT4 cells assessed as inhibition of virus-induced cytopathogenicity after 4 days by MTT assay; type: functional, organism-based; details: Human immunodeficiency virus 1, MT4, 96 h; how it was run: as §1
# [13] = test system: Human immunodeficiency virus 1; experiment: Antiviral activity against HIV1 MP1308 infected in human dendritic cells assessed as inhibition of p24; details: Human immunodeficiency virus 1, MP1308, dendritic cells
# [14] = test system: Human immunodeficiency virus 1; experiment: Antiviral activity against HIV1 MP1033 infected in human dendritic cells assessed as inhibition of p24; details: Human immunodeficiency virus 1, MP1033, dendritic cells
# [15] = test system: Human immunodeficiency virus 1; experiment: Antiviral activity against HIV1 W5269 infected in human dendritic cells assessed as inhibition of p24 production; details: Human immunodeficiency virus 1, W5269, dendritic cells
# [16] = test system: Human immunodeficiency virus 1; experiment: Antiviral activity against HIV1 CRF01 infected in human dendritic cells assessed as inhibition of p24 in supernatants; details: Human immunodeficiency virus 1, CRF01, dendritic cells
# [17] = test system: Human immunodeficiency virus 1; experiment: Antiviral activity against HIV1 CRF02 infected in human dendritic cells assessed as inhibition of p24 in supernatants; details: Human immunodeficiency virus 1, CRF02, dendritic cells
# [18] = test system: Human immunodeficiency virus 1; experiment: Antiviral activity against HIV1 MP634 infected in human dendritic cells assessed as inhibition of p24 in supernatants; details: Human immunodeficiency virus 1, MP634, dendritic cells
# [19] = test system: Human immunodeficiency virus 1; experiment: Antiviral activity against NRTI-resistant HIV1 MP1315 infected in human dendritic cells assessed as inhibition of p24 in supernatants; details: Human immunodeficiency virus 1, MP1315, dendritic cells
# [20] = Cytotoxicity against human MT4 cells after 40 days by MTT assay; type: cell-based
# How it was run: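 Mock-infected MT-4 cells at 1 × 10^5 cells/mL, 37 °C, with various compound concentrations for 40 days. One-tenth of the culture is moved every 3−4 days into fresh drug-containing medium at low density to keep growth exponential. Viability is read by MTT at each passage. The value is the maximum concentration still allowing exponential proliferation, as the mean of three determinations.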
# [21] = test system: Human immunodeficiency virus 1; experiment: Antiviral activity against HIV1 infected in human MT4 cells assessed as lowest compound concentration required to irreversibly knock out vial multiplication treated by chronic treatment measured after 40 days by MTT assay; type: functional
# How it was run: (§2)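 HIV-1-infected MT-4 cells at high MOI (5−10 CCID50/cell) in 40-day assays. Compound is given continuously (chronic), for only the first 4 h after infection, or for 4 h immediately before infection. Cells are resuspended at 10^5 cells/mL every 4 days. The value is the lowest concentration that irreversibly knocks out HIV-1 multiplication, as the mean of three independent determinations.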
# [22] = test system: Human immunodeficiency virus 1; experiment: Antiviral activity against HIV1 infected in human MT4 cells assessed as lowest compound concentration required to irreversibly knock out vial multiplication treated 4 hrs after infection measured after 40 days by MTT assay; type: functional; how it was run: as §2
# [23] = test system: Human immunodeficiency virus 1; experiment: Antiviral activity against HIV1 infected in human MT4 cells assessed as lowest compound concentration required to irreversibly knock out vial multiplication treated 4 hrs before infection measured after 40 days by MTT assay; type: functional; how it was run: as §2
# [24] = test system: Human immunodeficiency virus 1; experiment: Antiviral activity against HIV1 MP411 infected in human dendritic cells assessed as inhibition of p24 in supernatants; details: Human immunodeficiency virus 1, MP411, dendritic cells
# [25] = test system: Human immunodeficiency virus 1; experiment: Antiviral activity against HIV1 MP582 infected in human dendritic cells assessed as inhibition of p24 production; details: Human immunodeficiency virus 1, MP582, dendritic cells
Structure (SMILES),EC50 [1],EC50 [2],EC50 [3],EC50 [4],EC50 [5],EC50 [6],EC50 [7],EC50 [8],EC50 [9],EC50 [10],CC50 at 96 h [11],EC50 [12],further results
Cc1cn([C@H]2C[C@H](N=[N+]=[N-])[C@@H](CO)O2)c(=O)[nH]c1=O [ZIDOVUDINE],10 nM,10 nM,20 nM,10 nM,200 nM,200 nM,10 nM,9 nM,10 nM,8 nM,,,
CCOCn1c(C(F)c2cc(C)cc(C)c2)c(CC)c(=O)[nH]c1=O (configuration not stated),5 nM,6000 nM,300 nM,2000 nM,40 nM,,,,,,85000 nM,9000 nM,
C=C(C)COCn1c(C(F)c2cc(C)cc(C)c2)c(CC)c(=O)[nH]c1=O (configuration not stated),8 nM,4000 nM,400 nM,7000 nM,70 nM,3400 nM,,,,,40000 nM,3800 nM,
O=C1Nc2ccc(Cl)cc2[C@@](C#CC2CC2)(C(F)(F)F)O1 [EFAVIRENZ],,6000 nM,,80 nM,2 nM,4 nM,60 nM,100 nM,90 nM,7000 nM,,,EC99 [13]: 0.01 µM; EC99 [14]: 0.01 µM; EC99 [15]: 0.01 µM; EC99 [16]: 0.01 µM; EC99 [17]: 0.01 µM; EC99 [18]: 0.01 µM; EC99 [19]: ≤ 0.0001 µM
Cc1cc(C)c(Nc2ccnc(Nc3ccc(C#N)cc3)n2)c(C)c1 [DAPIVIRINE],3 nM,200 nM,40 nM,50 nM,1 nM,2 nM,100 nM,100 nM,> 20000 nM,> 20000 nM,2000 nM,3 nM,MNTC at 960 h [20]: 0.3 µM; Activity [21]: 0.1 µM; Activity [22]: >20 µM; Activity [23]: >20 µM; EC99 [13]: 0.01 µM; EC99 [14]: 0.01 µM; EC99 [16]: 0.01 µM; EC99 [17]: 0.01 µM; EC99 [18]: 0.01 µM; EC99 [24]: 0.01 µM; EC99 [19]: 0.0001 µM
Cc1c(C(C)c2c(F)cccc2F)nc(N(C)C)[nH]c1=O (configuration not stated),2 nM,2000 nM,800 nM,> 20000 nM,4 nM,10 nM,700 nM,3000 nM,2000 nM,3000 nM,≥ 100000 nM,10 nM,MNTC at 960 h [20]: 30 µM; Activity [21]: <0.1 µM; Activity [22]: <5 µM; Activity [23]: <5 µM; EC99 [13]: 0.01 µM; EC99 [14]: 0.01 µM; EC99 [15]: 0.01 µM; EC99 [25]: 0.001 µM; EC99 [16]: 0.001 µM; EC99 [17]: 0.01 µM; EC99 [18]: 0.1 µM; EC99 [24]: 0.01 µM; EC99 [19]: ≤ 0.0001 µM
CCc1c(C(F)c2cc(C)cc(C)c2)n(COCc2ccc(C#CC=O)cc2)c(=O)[nH]c1=O (configuration not stated),80 nM,2400 nM,400 nM,14000 nM,100 nM,2300 nM,,,,,27000 nM,5200 nM,
CCc1c(C(F)c2cc(C)cc(C)c2)[nH]c(=O)n(COCc2ccc(I)cc2)c1=O (configuration not stated),9000 nM,> 100000 nM,> 100000 nM,> 100000 nM,11000 nM,> 100000 nM,,,,,> 100000 nM,23000 nM,
CC(C)(C)NC(=O)[C@@H]1C[C@@H]2CCCC[C@@H]2CN1C[C@@H](O)[C@H](Cc1ccccc1)NC(=O)[C@H](CC(N)=O)NC(=O)c1ccc2ccccc2n1,20 nM,10 nM,20 nM,10 nM,10 nM,20 nM,20 nM,10 nM,20 nM,10 nM,15000 nM,90 nM,
CCOCn1c(Cc2ccccc2)c(C(C)C)c(=O)[nH]c1=O [EMIVIRINE],,100000 nM,> 10000 nM,> 100000 nM,80 nM,1500 nM,,,,,> 100000 nM,60 nM,
Cc1ccnc2c1NC(=O)c1cccnc1N2C1CC1 [NEVIRAPINE],,> 10000 nM,> 10000 nM,> 10000 nM,60 nM,3000 nM,> 20000 nM,4000 nM,1000 nM,> 20000 nM,> 100000 nM,,
C=CCOCn1c(C(F)c2cc(C)cc(C)c2)c(CC)c(=O)[nH]c1=O (configuration not stated),4 nM,2000 nM,200 nM,1600 nM,50 nM,,,,,,64000 nM,4200 nM,
Cc1cc(C#N)cc(C)c1Oc1nc(Nc2ccc(C#N)cc2)nc(N)c1Br [ETRAVIRINE],,300 nM,10 nM,10 nM,1 nM,1 nM,100 nM,30 nM,70 nM,200 nM,,,
CCc1c(C(F)c2cc(C)cc(C)c2)n(COCc2ccc(I)cc2)c(=O)[nH]c1=O (configuration not stated),400 nM,1400 nM,200 nM,2000 nM,300 nM,1500 nM,,,,,43000 nM,1200 nM,
